Measurements from ChEMBL document CHEMBL1150282, “Synthesis and biological evaluation of pyridazinone analogues as potential cardiac positron emission tomography tracers” (J Med Chem, 2008).

Assays:
[1] = Inhibition of mitochondrial complex 1 in bovine heart mitochondria assessed as effect on rate of NADH oxidation; parameters: species or system Bos taurus
Summary of the method: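 Bovine heart submitochondrial particles (45 µg/mL final) in 50 mM K₂HPO₄ pH 7.4 with 0.4 µM antimycin A and 2 mM KCN. Inhibitor at varying concentrations preincubated 4 min, then 100 µM decyl ubiquinone and 50 µM NADH added. NADH oxidation followed at 340 nm, 37 °C, 120 s; IC50 is concentration giving 50% inhibition.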

Heart [2] = assay: Biodistribution in Sprague-Dawley rat heart at 15 uCi, iv after 30 mins; assay type: ADME, organism-based; details: in vivo, 0.5 h
Summary of the method: (§1)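 Male Sprague–Dawley rats (300–400 g) anesthetized with sodium pentobarbital 50 mg/kg ip; left femoral vein cannulated; about 15 µCi radiotracer in 0.3 mL 10% ethanol saline given iv. Killed in CO₂ at 30 or 120 min (n = 3 per time point); tissues weighed and gamma-counted. Counts decay-corrected, net dose from syringe and catheter residues subtracted; expressed as %ID/g ± SD.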

Heart [3] = assay: Biodistribution in Sprague-Dawley rat heart at 15 uCi, iv after 120 mins; assay type: ADME, organism-based; details: in vivo, 2 h; summary of the method: as §1
[4] = Ratio of drug uptake in heart to blood of Sprague-Dawley rat at 15 uCi, iv after 30 mins; assay type: ADME, organism-based; details: heart and blood (heart-to-blood ratio), read-out: Activity
Summary of the method: (§2)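 Same rat protocol: pentobarbital-anesthetized male SD rats (300–400 g), about 15 µCi iv in 10% ethanol saline via femoral vein, three animals per point, gamma counting of weighed tissues with decay correction. Ratios formed from heart %ID/g over blood, lung, liver or femur %ID/g at 30 min post injection.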

[5] = Ratio of drug uptake in heart to lung of Sprague-Dawley rat at 15 uCi, iv after30 mins; assay type: ADME, organism-based; details: in vivo, 0.5 h; summary of the method: as §2
[6] = Ratio of drug uptake in heart to liver of Sprague-Dawley rat at 15 uCi, iv after30 mins; assay type: ADME, organism-based; details: in vivo, 0.5 h; summary of the method: as §2
[7] = Ratio of drug uptake in heart to femur of Sprague-Dawley rat at 15 uCi, iv after30 mins; assay type: ADME, organism-based; details: in vivo, 0.5 h; summary of the method: as §2
Lung [8] = assay: Biodistribution in Sprague-Dawley rat lung at 15 uCi, iv after 30 mins; assay type: ADME, organism-based; details: in vivo, 0.5 h; summary of the method: as §1
Lung [9] = assay: Biodistribution in Sprague-Dawley rat lung at 15 uCi, iv after 120 mins; assay type: ADME, organism-based; details: in vivo, 2 h; summary of the method: as §1
Liver [10] = assay: Biodistribution in Sprague-Dawley rat liver at 15 uCi, iv after 30 mins; assay type: ADME, organism-based; details: in vivo, 0.5 h; summary of the method: as §1
Liver [11] = assay: Biodistribution in Sprague-Dawley rat liver at 15 uCi, iv after 120 mins; assay type: ADME, organism-based; details: in vivo, 2 h; summary of the method: as §1
Femur [12] = assay: Biodistribution in Sprague-Dawley rat femur at 15 uCi, iv after 30 mins; assay type: ADME, organism-based; details: in vivo, 0.5 h; summary of the method: as §1
Femur [13] = assay: Biodistribution in Sprague-Dawley rat femur at 15 uCi, iv after 120 mins; assay type: ADME, organism-based; details: in vivo, 2 h; summary of the method: as §1
Blood [14] = assay: Biodistribution in Sprague-Dawley rat blood at 15 uCi, iv after 30 mins; assay type: ADME, organism-based; details: in vivo, 0.5 h; summary of the method: as §1
Blood [15] = assay: Biodistribution in Sprague-Dawley rat blood at 15 uCi, iv after 120 mins; assay type: ADME, organism-based; details: in vivo, 2 h; summary of the method: as §1

## CC(F)COc1ccc(COc2cnn(C(C)(C)C)c(=O)c2Cl)cc1 (stereo not drawn)
[1]
  IC50: 0.008 µM
Heart [2]
  Drug uptake: 1.15 % ID/g
Heart [3]
  Drug uptake: 1.14 % ID/g
[4]
  Kp at 0.5 h: 13.2
[5]
  Activity: 11.41
[6]
  Activity: 2.62
[7]
  Activity: 0.4
Lung [8]
  Drug uptake: 0.1 % ID/g
Lung [9]
  Drug uptake: 0.06 % ID/g
Liver [10]
  Drug uptake: 0.44 % ID/g
Liver [11]
  Drug uptake: 0.4 % ID/g
Femur [12]
  Drug uptake: 2.91 % ID/g
Femur [13]
  Drug uptake: 3.91 % ID/g
Blood [14]
  Drug uptake: 0.09 % ID/g
Blood [15]
  Drug uptake: 0.04 % ID/g

## CC(C)(C)n1ncc(OCc2ccc(-c3ccccc3)cc2)c(Cl)c1=O
[1]
  IC50: 0.031 µM

## Cc1c(SCc2ccc(CCCC[18F])cc2)oc2ccccc2c1=O
[1]
  IC50: 0.009 µM

## CCCCOc1ccc(COc2cnn(C(C)(C)C)c(=O)c2Cl)cc1
[1]
  IC50: 0.027 µM

## CC(F)CCc1ccc(COc2cnn(C(C)(C)C)c(=O)c2Cl)cc1 (stereo not drawn)
[1]
  IC50: 0.01 µM
Heart [2]
  Drug uptake: 2.25 % ID/g
Heart [3]
  Drug uptake: 2.14 % ID/g
[4]
  Kp at 0.5 h: 20.8
[5]
  Activity: 12.49
[6]
  Activity: 1.78
[7]
  Activity: 1.98
Lung [8]
  Drug uptake: 0.18 % ID/g
Lung [9]
  Drug uptake: 0.14 % ID/g
Liver [10]
  Drug uptake: 1.27 % ID/g
Liver [11]
  Drug uptake: 0.63 % ID/g
Femur [12]
  Drug uptake: 1.14 % ID/g
Femur [13]
  Drug uptake: 2.38 % ID/g
Blood [14]
  Drug uptake: 0.11 % ID/g

## CC(C)(C)n1ncc(OCc2ccc(CCCCF)cc2)c(Cl)c1=O
[1]
  IC50: 0.015 µM
Heart [2]
  Drug uptake: 2.94 % ID/g
Heart [3]
  Drug uptake: 2.99 % ID/g
[4]
  Kp at 0.5 h: 60.7
[5]
  Activity: 14.93
[6]
  Activity: 1.45
[7]
  Activity: 6.84
Lung [8]
  Drug uptake: 0.01 % ID/g
Lung [9]
  Drug uptake: 0.18 % ID/g
Liver [10]
  Drug uptake: 2.03 % ID/g
Liver [11]
  Drug uptake: 0.62 % ID/g
Femur [12]
  Drug uptake: 0.43 % ID/g
Femur [13]
  Drug uptake: 1.16 % ID/g
Blood [14]
  Drug uptake: 0.11 % ID/g
Blood [15]
  Drug uptake: 0.04 % ID/g

## CC(C)(C)n1ncc(OCc2ccc(OCCCF)cc2)c(Cl)c1=O
[1]
  IC50: 0.047 µM
Heart [2]
  Drug uptake: 1.31 % ID/g
Heart [3]
  Drug uptake: 0.86 % ID/g
[4]
  Kp at 0.5 h: 9.27
[5]
  Activity: 5.4
[6]
  Activity: 0.77
[7]
  Activity: 2
Lung [8]
  Drug uptake: 0.24 % ID/g
Lung [9]
  Drug uptake: 0.08 % ID/g
Liver [10]
  Drug uptake: 1.7 % ID/g
Liver [11]
  Drug uptake: 0.55 % ID/g
Femur [12]
  Drug uptake: 0.65 % ID/g
Femur [13]
  Drug uptake: 0.76 % ID/g
Blood [14]
  Drug uptake: 0.15 % ID/g
Blood [15]
  Drug uptake: 0.07 % ID/g

## CC(C)(C)c1ccc(CNc2cnn(C(C)(C)C)c(=O)c2Cl)cc1
[1]
  IC50: 4 µM

## CCCCc1ccc(COc2cnn(C(C)(C)C)c(=O)c2Cl)cc1
[1]
  IC50: 0.017 µM

## CC(C)(C)c1ccc(CSc2cnn(C(C)(C)C)c(=O)c2Cl)cc1 [PYRIDABEN]
[1]
  IC50: 0.008 µM

## CC(C)(C)n1ncc(OCc2ccc3ncccc3c2)c(Cl)c1=O
[1]
  IC50: 0.221 µM

## CC(C)(C)c1ccc(COc2cnn(C(C)(C)C)c(=O)c2Cl)cc1
[1]
  IC50: 0.064 µM

## CCCCCCCCCCSC1N=CN(C(C)(C)C)C(=O)C1Cl (stereo not drawn)
[1]
  IC50: > 4 µM

## CC(C)(C)n1ncc(OCc2ccccc2)c(Cl)c1=O
[1]
  IC50: 0.85 µM

## C=C(C)[C@H]1Cc2c(ccc3c2O[C@@H]2COc4cc(OC)c(OC)cc4[C@@H]2C3=O)O1 [ROTENONE]
[1]
  IC50: 0.016 µM

## Cc1c(SCc2ccc(C(C)(C)C)cc2)cnn(C(C)(C)C)c1=O
[1]
  IC50: 0.021 µM

## CC(C)(C)n1ncc(OCc2ccc3ccccc3c2)c(Cl)c1=O
[1]
  IC50: 0.06 µM

## CC(C)(C)c1ccc(CCOc2ncnc3ccccc23)cc1 [FENAZAQUIN]
[1]
  IC50: 0.09 µM

## [18F]CCCCc1ccc(CCOc2ncnc3ccccc23)cc1
[1]
  IC50: 0.011 µM

## CC(C)(C)n1ncc(OCc2ccc(COCCF)cc2)c(Cl)c1=O [FLURPIRIDAZ]
[1]
  IC50: 0.011 µM
Heart [2]
  Drug uptake: 3.41 % ID/g
Heart [3]
  Drug uptake: 3.47 % ID/g
[4]
  Kp at 0.5 h: 30
[5]
  Activity: 16.05
[6]
  Activity: 2.74
[7]
  Activity: 7.51
Lung [8]
  Drug uptake: 0.21 % ID/g
Lung [9]
  Drug uptake: 0.28 % ID/g
Liver [10]
  Drug uptake: 1.25 % ID/g
Liver [11]
  Drug uptake: 0.55 % ID/g
Femur [12]
  Drug uptake: 0.45 % ID/g
Femur [13]
  Drug uptake: 0.75 % ID/g
Blood [14]
  Drug uptake: 0.11 % ID/g
Blood [15]
  Drug uptake: 0.19 % ID/g

## Cc1c(SCc2ccc(C(C)(C)C)cc2)oc2ccccc2c1=O
[1]
  IC50: 0.052 µM

## CCC(CF)Oc1ccc(COc2cnn(C(C)(C)C)c(=O)c2Cl)cc1 (stereo not drawn)
[1]
  IC50: 0.016 µM
Heart [2]
  Drug uptake: 1.05 % ID/g
Heart [3]
  Drug uptake: 1.24 % ID/g
[4]
  Kp at 0.5 h: 6.05
[5]
  Activity: 1.37
[6]
  Activity: 1.11
[7]
  Activity: 0.89
Lung [8]
  Drug uptake: 0.79 % ID/g
Lung [9]
  Drug uptake: 0.22 % ID/g
Liver [10]
  Drug uptake: 0.98 % ID/g
Liver [11]
  Drug uptake: 0.39 % ID/g
Femur [12]
  Drug uptake: 1.23 % ID/g
Femur [13]
  Drug uptake: 3 % ID/g
Blood [14]
  Drug uptake: 0.18 % ID/g
Blood [15]
  Drug uptake: 0.06 % ID/g

## CC(C)(C)c1ccc(CSc2cnn(C(C)(C)C)c(=O)c2CF)cc1
[1]
  IC50: 0.25 µM

## CC(C)(C)c1ccc(CSc2cnn(C(C)(C)C)c(=O)c2F)cc1
[1]
  IC50: 0.279 µM

## CC(C)(C)c1ccc(CCOc2cnn(C(C)(C)C)c(=O)c2Cl)cc1
[1]
  IC50: 0.711 µM

## [2H]C([2H])(Oc1cnn(C(C)(C)C)c(=O)c1Cl)c1ccc(COC([2H])([2H])C([2H])([2H])F)cc1
[1]
  IC50: 0.028 µM
Heart [2]
  Drug uptake: 1.09 % ID/g
Heart [3]
  Drug uptake: 1.6 % ID/g
[4]
  Kp at 0.5 h: 12.7
[5]
  Activity: 7.33
[6]
  Activity: 1.7
[7]
  Activity: 4.6
Lung [8]
  Drug uptake: 0.15 % ID/g
Lung [9]
  Drug uptake: 0.13 % ID/g
Liver [10]
  Drug uptake: 0.64 % ID/g
Liver [11]
  Drug uptake: 0.44 % ID/g
Femur [12]
  Drug uptake: 0.23 % ID/g
Femur [13]
  Drug uptake: 0.78 % ID/g
Blood [14]
  Drug uptake: 0.08 % ID/g
Blood [15]
  Drug uptake: 0.1 % ID/g
